Results: ChEMBL document CHEMBL2034874, “5-acetyl-2-arylbenzimidazoles as antiviral agents. Part 4” (Eur J Med Chem, 2012)

Assays:
[1] = system: Human alphaherpesvirus 1; test: Antiviral activity against Herpes simplex virus type 1 KOS ATCC VR-1493 infected in african green monkey Vero-76 cells assessed as reduction in viral plaque after 3 days by crystal violet staining; format: functional, organism-based; details: Human alphaherpesvirus 1, KOS ATCC VR1493, Vero 76, 72 h
Procedure, shortened: (§1)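 Vero-76 monolayers (2×10^5 cells/well) infected for 2 h at 50–100 PFU/well. Unadsorbed virus removed. D-MEM with 1% inactivated FBS, 0.75% methylcellulose and serial compound dilutions added. Incubation at 37 °C for 3 days (CVB-5, HSV-1) or 5 days (RSV). Fixed and stained with 50% ethanol/0.8% crystal violet, then plaques counted. EC50 by linear regression versus untreated controls.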

[2] = system: Coxsackievirus B5; test: Antiviral activity against Coxsackie virus type B5 Ohio-1 ATCC VR-29 infected in african green monkey Vero-76 cells assessed as reduction in viral plaque after 3 days by crystal violet staining; format: functional, organism-based; details: Enterovirus B, Ohio-1 ATCC VR-29, Vero 76, 72 h; procedure, shortened: as §1
[3] = system: Poliovirus 1; test: Antiviral activity against Polio virus type 1 strain sabin ATCC VR-1562 infected in african green monkey Vero-76 cells assessed as reduction in viral plaque after 2 days by crystal violet staining; format: functional, cell-based, Human poliovirus 1 strain Sabin; details: Enterovirus C, ATCC VR-1562, Vero 76, 48 h
[4] = Antiviral activity against Human respiratory syncytial virus A2 ATCC VR-1540 infected in african green monkey Vero-76 cells assessed as reduction in viral plaque after 5 days by crystal violet staining; format: functional, cell-based; details: ATCC VR-1540, Vero 76, 120 h; procedure, shortened: as §1
[5] = Cytotoxicity against human MT4 cells after 96 hrs by MTT assay; format: cell-based
Procedure, shortened: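 Exponentially growing MT-4 cells seeded at 1×10^5 cells/mL in RPMI-1640 with 10% FBS and incubated with serial compound dilutions at 37 °C and 5% CO2. Viability measured by MTT after 96 h. CC50 by linear regression against untreated controls.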

[6] = system: Vesicular stomatitis Indiana virus; test: Antiviral activity against Vesicular stomatitis virus indiana ATCC VR-1540 infected in african green monkey Vero-76 cells assessed as reduction in viral plaque after 2 days by crystal violet staining; format: functional, organism-based; details: ATCC VR-1540, Vero 76, 48 h
[7] = system: Vaccinia virus; test: Antiviral activity against Vaccinia virus Elstree-Lister ATCC VR-1549 infected in african green monkey Vero-76 cells assessed as reduction in viral plaque after 3 days by crystal violet staining; format: functional, organism-based; details: Orthopoxvirus vaccinia, Elstree-Lister ATCC VR-1549, Vero 76, 72 h
[8] = system: Human immunodeficiency virus 1; test: Antiviral activity against HIV1 3B infected in human MT4 cells assessed as inhibition of virus-induced cytopathogenicity after 4 days by MTT assay; format: functional, organism-based; details: Human immunodeficiency virus 1, 3B, MT4, 96 h
Procedure, shortened: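 MT-4 cells (1×10^4/well) in RPMI with serial compound dilutions, infected with HIV-1 IIIB at 100 CCID50 (m.o.i. 0.01). Viability measured by MTT after 4 days at 37 °C. EC50 for 50% protection from cytopathogenicity obtained by linear regression against untreated controls.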

[9] = Cytotoxicity against BHK21 cells by MTT assay; format: cell-based, Mesocricetus auratus; details: hamster, BHK-21 cells
Procedure, shortened: (§2)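 Mock-infected MDBK (6×10^5 cells/mL, MEM-E with 10% horse serum) or BHK (1×10^6 cells/mL, MEM-E with 10% FBS) cells incubated with serial compound dilutions at 37 °C and 5% CO2. Viability measured by MTT after 48–96 h. CC50 by linear regression against untreated controls.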

[10] = system: Mammalian orthoreovirus 1; test: Antiviral activity against Reovirus 1 3651 ATCC VR-214 infected in BHK21 cells assessed as inhibition of virus-induced cytopathogenicity after 3 to 4 days by MTT assay; format: functional, organism-based; details: Mammalian orthoreovirus 1, 3651 ATCC VR-214, BHK-21
Procedure, shortened: (§3)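 BHK (5×10^4/well) or MDBK (3×10^4/well) cells grown to confluent monolayers overnight, infected at m.o.i. 0.01 in maintenance MEM-Earl with 0.5% inactivated FBS. Serially diluted compounds added after 1 h. Viability read by MTT after 3–4 days at 37 °C. Values are expressed as % of untreated controls, and EC50 is derived by linear regression. Duplicate samples.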

[11] = Cytotoxicity against african green monkey Vero 76 cells after 48 to 96 hrs by MTT assay; format: cell-based; details: chlorocebus sabaeus
[12] = Antiviral activity against BVDV1 NADL ATCC VR-534 infected in MDBK cells assessed as inhibition of virus-induced cytopathogenicity after 3 to 4 days by MTT assay; format: functional, cell-based, Bovine viral diarrhea virus 1-NADL; details: Bovine viral diarrhea virus isolates and strains, ATCC VR-534, MDBK; procedure, shortened: as §3
[13] = system: Yellow fever virus; test: Antiviral activity against Yellow fever virus 17D infected in BHK21 cells assessed as inhibition of virus-induced cytopathogenicity after 3 to 4 days by MTT assay; format: functional, cell-based; details: BHK-21
[14] = Cytotoxicity against MDBK cells after 48 to 96 hrs by MTT assay; format: cell-based, Bos taurus; details: cattle; procedure, shortened: as §2

SMILES	EC50 [1] [µM]	EC50 [2] [µM]	EC50 [3] [µM]	EC50 [4] [µM]	CC50 at 96 h [5] [µM]	EC50 [6] [µM]	EC50 [7] [µM]	EC50 [8] [µM]	CC50 [9] [µM]	EC50 [10] [µM]	CC50 [11] [µM]	EC50 [12] [µM]	EC50 [13] [µM]	CC50 [14] [µM]
C/C(=N\NC(N)=S)c1ccc2c(c1)nc(-c1ccccc1)n2C1CCCCC1	> 20	> 20	> 20	> 20	20	> 20	> 20	10	38	> 38	20	4.5	9	24
COc1ccc(-c2nc3cc(/C(C)=N/O)ccc3[nH]2)c(OC)c1OC	> 100	> 100	> 100		51		> 100	> 51	> 100	> 100	> 100	> 100	> 100	> 100
C/C(=N\NC(N)=S)c1ccc2[nH]c(C3CCCCC3)nc2c1		> 100	> 100	> 100	48	> 100	> 100	> 48	24		> 100	16	> 24	> 100
COc1ccc(-c2nc3cc(C(C)O)ccc3[nH]2)c(OC)c1OC (stereo not drawn)	> 100	> 100	> 100	> 100	79		> 100	> 79	60	> 100	≥ 100	> 60	> 60	60
C/C(=N\NC(N)=S)c1ccc2[nH]c(-c3ccc(C(F)(F)F)cc3)nc2c1		> 22	> 22		2			> 2	5		22	> 1.8	> 5	5
COc1ccc(-c2nc3cc(/C(C)=N/NC(N)=O)ccc3[nH]2)c(OC)c1		> 80	> 80		21	> 80	80	≥ 21	≥ 100	> 100	80	2.55	> 100	> 100
CC(=O)c1ccc2[nH]c(C3CCCCC3)nc2c1	> 100	47	> 100		> 100	> 100	> 100	> 100	> 100	> 100	> 100	> 100	> 100	> 100
C/C(=N\NC(N)=S)c1ccc2c(c1)nc(-c1ccoc1)n2C1CCCCC1	> 25	> 25	> 25		21	> 25	> 25	> 21	> 100		25	> 100	> 100	> 100
CC(=O)c1ccc2c(c1)nc(-c1ccccn1)n2C1CCCCC1	> 90	> 90	> 90		70	> 90	> 90	> 70	≥ 100		> 90	> 100	> 100	> 100
C/C(=N\O)c1ccc2[nH]c(-c3ccc(Cl)cc3)nc2c1					20			> 20	33			18	> 33	37
CC(=O)c1ccc2[nH]c(-c3ccoc3)nc2c1	> 100	> 100	> 100		> 100	> 100	> 100	> 100	98		> 100	22	> 98	≥ 100
COc1ccc(-c2nc3cc(C(C)=O)ccc3[nH]2)c(OC)c1		> 100	> 100		50		> 100	> 50	50		> 100	21	> 50	73
COc1ccc(-c2nc3cc(/C(C)=N/NC(N)=S)ccc3n2C2CCCCC2)cc1	> 40	> 40	> 40	> 40	39	> 40	> 40	> 39			40	7		32
COc1ccc(-c2nc3cc(/C(C)=N/NC(N)=O)ccc3n2C2CCCCC2)c(OC)c1	> 20	> 20	> 20		23		> 20	> 23	19		20	22	> 19	36
COc1ccc(-c2nc3cc(/C(C)=N/NC(N)=S)ccc3[nH]2)cc1		> 100	> 100		5	> 100	> 100	> 5	13	> 13	> 100	1.85	> 13	13
COc1ccc(-c2nc3cc(C(C)=O)ccc3[nH]2)cc1		> 100	> 100		24		> 100	> 24	40		> 100	> 58	> 40	58
C/C(=N\NC(N)=S)c1ccc2[nH]c(-c3ccccc3)nc2c1		> 100	> 100	> 100	≥ 100	> 100		> 100	32	> 32	> 100	3.8	> 32	32
CC(=O)c1ccc2c(c1)nc(-c1ccoc1)n2C1CCCCC1	> 80	> 80	> 80		63		> 80	> 63	77		80	> 100	> 77	> 100
C/C(=N\NC(N)=S)c1ccc2c(c1)nc(-c1ccccn1)n2C1CCCCC1	> 20	> 20	> 20		23	> 20	> 20	> 23	24		20	26	> 24	41
C/C(=N\NC(N)=S)c1ccc2[nH]c(-c3ccc(Cl)cc3)nc2c1		> 100	> 100		2	> 100	> 100	> 2	> 100	> 100	> 100	0.85	> 100	> 100
